Drawing on ChEMBL document CHEMBL1914435, “Synthesis and evaluation of novel macrocyclic antifungal peptides” (2011), this text covers Activity and MIC for 17 molecules.

One may read the MIC as the least concentration at which growth counts as inhibited. Read a high MIC as a need for much substance.

Molecules are shown by their SMILES. In brackets after ≈: the same amount, converted by molar mass. Activity calls are given as the source filed them. The calls are words filed in the database; no cut-off is given here. Starred links: 1 amine or outer side, 2 acyl side, 3 side chain; linkers in the order of their positions; H or OH if unused. Positions of bridges follow the written chain, without caps; N, C: chain ends. Non-standard residues stand in square brackets, D forms with d. Residues, ends and D or L forms follow the SMILES beside them. *: point of attachment. pTerphenylCO(4''-OnC5H11) = CCCCCOc1ccc(-c2ccc(-c3ccc(C(=O)*)cc3)cc2)cc1; hTyr = N[C@@H](CCc1ccc(O)cc1)C(=O)O; Ethylenediamine = C(CN[*:2])N[*:1]; Palmitoyl = CCCCCCCCCCCCCCCC(=O)*; Hyp = O=C(O)[C@@H]1C[C@@H](O)CN1; AllylGly = C=CC[C@H](N)C(=O)O; Orn = NCCC[C@H](N)C(=O)O; NHNH2 = NN*

Test [1] has as its system Candida albicans. In words: Antifungal activity against Candida albicans CBS 9975 after 24 hrs by broth microdilution method. The format is functional. The settings on record: for MIC: CBS 9975, 24 h. The method in brief:
(§1)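 Broth microdilution in YPD (1% yeast extract, 2% peptone, 1% dextrose). Compounds dissolved in water or 10% DMSO at 1 mg/mL, diluted fivefold in YPD, then serially twofold. CBS yeast isolates were grown on YPD agar for 24 h at 30 °C, then in YPD broth with shaking for 24 h. Inoculum was ~1.5 × 10³ cells/ml. Incubation at 30 °C. MIC read visually at 24 h as the lowest concentration giving full growth inhibition.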
(Dilution methods test growth across graded concentrations, often in twofold steps.)

In test [2] the test system is Candida albicans. Description: Antifungal activity against Candida albicans after 24 hrs by broth microdilution method. Format: functional, organism-based. The method in brief:
as §1

Test [3] relates to Candida dubliniensis. Description: Antifungal activity against Candida dubliniensis after 24 hrs by broth microdilution method. Format: functional, organism-based. The method in brief: as §1
Test [4] has as its system Nakaseomyces glabratus. Description: Antifungal activity against Candida glabrata after 24 hrs by broth microdilution method. The format is functional, organism-based. The method in brief: as §1
Test [5] relates to Candida tropicalis. Description: Antifungal activity against Candida tropicalis after 24 hrs by broth microdilution method. The format is functional, organism-based. The method in brief: as §1
Test [6] has as its system Candida parapsilosis. Description: Antifungal activity against Candida parapsilosis after 24 hrs by broth microdilution method. The format is functional, organism-based. The method in brief: as §1
The subject of test [7] is Pichia kudriavzevii. Description: Antifungal activity against Candida krusei after 24 hrs by broth microdilution method. The format is functional, organism-based. The method in brief: as §1
Test [8] concerns Candida albicans. In words: Antifungal activity against Candida albicans CBS 9975 assessed as enlarged round cells with distorted cytoplasm after 24 hrs by broth microdilution method. The format is functional, organism-based.
Test [9] concerns Candida albicans. Description: Antifungal activity against Candida albicans CBS 9975 assessed as enlarged round cells with large vacuoles after 24 hrs by broth microdilution method. The format is functional, organism-based.
The subject of test [10] is Candida albicans. In words: Antifungal activity against Candida albicans CBS 9975 assessed as agglutinated enlarged round cells after 24 hrs by broth microdilution method. Format: functional, organism-based.
Test [11] deals with Candida albicans. In words: Antifungal activity against Candida albicans CBS 9975 assessed as reduction in budding cells after 24 hrs by broth microdilution method. Format: functional, organism-based.

Regarding `CCCCCOc1ccc(-c2ccc(-c3ccc(C(=O)N[C@H]4C/C=C\C[C@@H](C(=O)NN)NC(=O)[C@@H]5C[C@@H](O)CN5C(=O)[C@H](CCCN)NC(=O)[C@H](CCc5ccc(O)cc5)NC(=O)[C@@H]5C[C@@H](O)CN5C(=O)[C@H]([C@@H](C)O)NC4=O)cc3)cc2)cc1` ({pTerphenylCO(4''-OnC5H11)}-[AllylGly]T[Hyp][hTyr][Orn][Hyp][AllylGly]-NHNH2; staple (Z) 1-7), in test [1], the Activity entry was “Dose-dependent effect” and the MIC was over 100 µg/mL.
On to `CCCCCCCCCCCCCCCC(=O)N[C@H]1CCCNC(=O)[C@@H]2C[C@@H](O)CN2C(=O)[C@H](CCCN)NC(=O)[C@H](CCc2ccc(O)cc2)NC(=O)[C@@H]2C[C@@H](O)CN2C(=O)[C@H]([C@@H](C)O)NC1=O` (Palmitoyl-[Orn]T[Hyp][hTyr][Orn][Hyp]; lactam 1-C), for which the lowest concentration to inhibit growth in [1] (MIC) was 4.38 µg/mL (≈ 4.51 µM). Besides, the result in test [2], in test [3], in test [4], in test [5], in test [6] and in test [7] was Active.
With `CCCCCCCCCCCCCCCC(=O)N[C@H]1C/C=C\C[C@@H](C(=O)O)NC(=O)[C@@H]2C[C@@H](O)CN2C(=O)[C@H](CCCN)NC(=O)[C@H](CCc2ccc(O)cc2)NC(=O)[C@@H]2C[C@@H](O)CN2C(=O)[C@H]([C@@H](C)O)NC1=O` (Palmitoyl-[AllylGly]T[Hyp][hTyr][Orn][Hyp][AllylGly]-OH; staple (Z) 1-7), the MIC in [1] was over 100 µg/mL.
Molecule `CCCCCOc1ccc(-c2ccc(-c3ccc(C(=O)N[C@H]4C/C=C\C[C@@H](C(=O)OC)NC(=O)[C@@H]5C[C@@H](O)CN5C(=O)[C@H](CCCN)NC(=O)[C@H](CCc5ccc(O)cc5)NC(=O)[C@@H]5C[C@@H](O)CN5C(=O)[C@H]([C@@H](C)O)NC4=O)cc3)cc2)cc1` ({pTerphenylCO(4''-OnC5H11)}-[AllylGly]T[Hyp][hTyr][Orn][Hyp][AllylGly]-OMe; staple (Z) 1-7) registered an MIC in [1] of over 100 µg/mL.
Still for that read-out and setting: to `CCCCCCCCCCCCCCCC(=O)N[C@H]1C/C=C\C[C@@H](C(N)=O)NC(=O)[C@@H]2C[C@@H](O)CN2C(=O)[C@H](CCCN)NC(=O)[C@H](CCc2ccc(O)cc2)NC(=O)[C@@H]2C[C@@H](O)CN2C(=O)[C@H]([C@@H](C)O)NC1=O` (Palmitoyl-[AllylGly]T[Hyp][hTyr][Orn][Hyp][AllylGly]-NH2; staple (Z) 1-7) belongs over 100 µg/mL; to `CC[C@H](C)C[C@H](C)CCCCCCCCC(=O)N[C@H]1C[C@@H](O)[C@@H](NCCN)NC(=O)[C@@H]2[C@@H](O)CCN2C(=O)[C@H]([C@H](O)CCN)NC(=O)[C@H]([C@H](O)[C@@H](O)c2ccc(O)cc2)NC(=O)[C@@H]2C[C@@H](O)CN2C(=O)[C@H]([C@@H](C)O)NC1=O` [CASPOFUNGIN], 0.025 µg/mL (≈ 0.0229 µM); to `CCCCCCCCCCCCCCCC(=O)N[C@H]1CCCC[C@@H](C(=O)O)NC(=O)[C@@H]2C[C@@H](O)CN2C(=O)[C@H](CCCN)NC(=O)[C@H](CCc2ccc(O)cc2)NC(=O)[C@@H]2C[C@@H](O)CN2C(=O)[C@H]([C@@H](C)O)NC1=O`, over 100 µg/mL.
Turning to `CCCCCOc1ccc(-c2ccc(-c3ccc(C(=O)N[C@H]4C/C=C\C[C@@H](CO)NC(=O)[C@@H]5C[C@@H](O)CN5C(=O)[C@H](CCCN)NC(=O)[C@H](CCc5ccc(O)cc5)NC(=O)[C@@H]5C[C@@H](O)CN5C(=O)[C@H]([C@@H](C)O)NC4=O)cc3)cc2)cc1`, in [1], the Activity result was “Dose-dependent effect” and the MIC is over 100 µg/mL.
Take `CCCCCOc1ccc(-c2ccc(-c3ccc(C(=O)N[C@H]4CCCCNC(=O)[C@@H]5C[C@@H](O)CN5C(=O)[C@H](CCCN)NC(=O)[C@H](CCc5ccc(O)cc5)NC(=O)[C@@H]5C[C@@H](O)CN5C(=O)[C@H]([C@@H](C)O)NC4=O)cc3)cc2)cc1` ({pTerphenylCO(4''-OnC5H11)}-KT[Hyp][hTyr][Orn][Hyp]; lactam 1-C): the MIC in test [1] is over 100 µg/mL. In addition, the outcome in test [2], in test [3], in test [4], in test [5], in [6] and in test [7] was Active.
With `CCCCCCCCCCCCCCCC(=O)N[C@H]1CCCNC(=O)[C@@H]2C[C@@H](O)CN2C(=O)[C@H]([C@@H](C)O)NC(=O)[C@H](CCc2ccc(O)cc2)NC(=O)[C@@H]2C[C@@H](O)CN2C(=O)[C@H]([C@@H](C)O)NC1=O` (Palmitoyl-[Orn]T[Hyp][hTyr]T[Hyp]; lactam 1-C), the MIC in [1] worked out at 25 µg/mL (≈ 26.1 µM). For the same molecule, the outcome in test [2], in [3], in test [4], in [5], in [6] and in [7] was Active.
As for `CCCCCOc1ccc(-c2ccc(-c3ccc(C(=O)N[C@H]4CCCNC(=O)[C@@H]5C[C@@H](O)CN5C(=O)[C@H](CCCN)NC(=O)[C@H](CCc5ccc(O)cc5)NC(=O)[C@@H]5C[C@@H](O)CN5C(=O)[C@H]([C@@H](C)O)NC4=O)cc3)cc2)cc1` ({pTerphenylCO(4''-OnC5H11)}-[Orn]T[Hyp][hTyr][Orn][Hyp]; lactam 1-C), in test [1], the MIC is 0.14 µg/mL (≈ 0.13 µM). The outcome in [2], in [3], in test [4], in [5], in [6] and in [7] was Active.
Molecule `CCCCCOc1ccc(-c2ccc(-c3ccc(C(=O)N[C@H]4CCCC[C@@H](C(=O)O)NC(=O)[C@@H]5C[C@@H](O)CN5C(=O)[C@H](CCCN)NC(=O)[C@H](CCc5ccc(O)cc5)NC(=O)[C@@H]5C[C@@H](O)CN5C(=O)[C@H]([C@@H](C)O)NC4=O)cc3)cc2)cc1` gave an MIC in [1] of over 100 µg/mL.
For the molecule `CCCCCOc1ccc(-c2ccc(-c3ccc(C(=O)N[C@H]4C/C=C\C[C@@H](C(=O)O)NC(=O)[C@@H]5C[C@@H](O)CN5C(=O)[C@H](CCCN)NC(=O)[C@H](CCc5ccc(O)cc5)NC(=O)[C@@H]5C[C@@H](O)CN5C(=O)[C@H]([C@@H](C)O)NC4=O)cc3)cc2)cc1` ({pTerphenylCO(4''-OnC5H11)}-[AllylGly]T[Hyp][hTyr][Orn][Hyp][AllylGly]-OH; staple (Z) 1-7), the outcome in test [8], in [9], in [10] and in [11] was Active. Also, in [1], the Activity result is “Dose-dependent effect”. Also, the MIC in [1] was over 100 µg/mL.
In turn, `CCCCCCCCCCCCCCCC(=O)N[C@H]1CCCC[C@@H](C(N)=O)NC(=O)[C@@H]2C[C@@H](O)CN2C(=O)[C@H](CCCN)NC(=O)[C@H](CCc2ccc(O)cc2)NC(=O)[C@@H]2C[C@@H](O)CN2C(=O)[C@H]([C@@H](C)O)NC1=O` returned an MIC in test [1] of over 100 µg/mL.
The molecule `CCCCCOc1ccc(-c2ccc(-c3ccc(C(=O)N[C@H]4CCCNC(=O)[C@@H]5C[C@@H](O)CN5C(=O)[C@H]([C@@H](C)O)NC(=O)[C@H](CCc5ccc(O)cc5)NC(=O)[C@@H]5C[C@@H](O)CN5C(=O)[C@H]([C@@H](C)O)NC4=O)cc3)cc2)cc1` ({pTerphenylCO(4''-OnC5H11)}-[Orn]T[Hyp][hTyr]T[Hyp]; lactam 1-C) had an MIC in [1] of 0.47 µg/mL (≈ 0.442 µM). In addition, the outcome in [2], in [3], in test [4], in test [5], in test [6] and in test [7] was Active.
`CCCCCCCCCCCCCCCC(=O)N[C@H]1CSSC[C@@H](C(N)=O)NC(=O)[C@@H]2C[C@@H](O)CN2C(=O)[C@H](CCCN)NC(=O)[C@H](CCc2ccc(O)cc2)NC(=O)[C@@H]2C[C@@H](O)CN2C(=O)[C@H]([C@@H](C)O)NC1=O` (Palmitoyl-CT[Hyp][hTyr][Orn][Hyp]C-NH2; disulfide 1-7) came in with an MIC in [1] of over 100 µg/mL.
Take `CCCCCOc1ccc(-c2ccc(-c3ccc(C(=O)N[C@H]4C/C=C\C[C@@H](C(=O)NCCN)NC(=O)[C@@H]5C[C@@H](O)CN5C(=O)[C@H](CCCN)NC(=O)[C@H](CCc5ccc(O)cc5)NC(=O)[C@@H]5C[C@@H](O)CN5C(=O)[C@H]([C@@H](C)O)NC4=O)cc3)cc2)cc1` ({pTerphenylCO(4''-OnC5H11)}-[AllylGly]T[Hyp][hTyr][Orn][Hyp][AllylGly]-Ethylenediamine; staple (Z) 1-7): in test [1], the Activity entry is “Dose-dependent effect” and the MIC was over 100 µg/mL.
